A selection: hits, their analogues and other compounds. The true share with any hit is near 3.3%.
Arrestin-AP2 inh = inhibitors of beta-arrestin/AP2 binding, primary screen, biochemical, GPCR trafficking, flow cytometry. inhibition, % at 10 µM. FITC-arrestin peptide / GST-AP2 beads; AP2 beta2 appendage carries R879A mutation. 340,000 tested, 0.31% active. beta-arrestin 1 C-terminal peptide binding to AP2 beta2-adaptin appendage (human);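 active = inhibition above a set limit, near 3 SD of compounds lacking own fluorescence, cut at about 54% in these data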;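 note: plate controls were DMSO wells for no effect and 5 µM unlabelled arrestin peptide for full effect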
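Material – GST-tagged AP2 beta2-adaptin appendage (R879A) on 4 µm glutathione beads · Probe or stimulus – fluorescein-tagged arrestin peptide at 50 nM final · Timing – 12 min plus 1 h, RT · Detection – bead flow cytometry, FITC channel · Read-out basis – inhibition as reduced fluorescein signal on beads, percent · Medium – PBS plus Tween 20 (0.05%) and BSA (0.1%)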
NRP1-CendR mod = modulators of CendR peptide binding to NRP-1, primary screen, biochemical, fluorescence polarization, uHTS; FAM-RPARPAR peptide binding to NRP-1; inhibition, % at 25 µM; 360,000 tested, 0.85% active;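 active = inhibition or corrected inhibition above about 18%, plus a signal ratio from 0.5 to 1.5, limit read from the data, passing the limit was not always enough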
Target sequence (O14786 whole entry, looked up): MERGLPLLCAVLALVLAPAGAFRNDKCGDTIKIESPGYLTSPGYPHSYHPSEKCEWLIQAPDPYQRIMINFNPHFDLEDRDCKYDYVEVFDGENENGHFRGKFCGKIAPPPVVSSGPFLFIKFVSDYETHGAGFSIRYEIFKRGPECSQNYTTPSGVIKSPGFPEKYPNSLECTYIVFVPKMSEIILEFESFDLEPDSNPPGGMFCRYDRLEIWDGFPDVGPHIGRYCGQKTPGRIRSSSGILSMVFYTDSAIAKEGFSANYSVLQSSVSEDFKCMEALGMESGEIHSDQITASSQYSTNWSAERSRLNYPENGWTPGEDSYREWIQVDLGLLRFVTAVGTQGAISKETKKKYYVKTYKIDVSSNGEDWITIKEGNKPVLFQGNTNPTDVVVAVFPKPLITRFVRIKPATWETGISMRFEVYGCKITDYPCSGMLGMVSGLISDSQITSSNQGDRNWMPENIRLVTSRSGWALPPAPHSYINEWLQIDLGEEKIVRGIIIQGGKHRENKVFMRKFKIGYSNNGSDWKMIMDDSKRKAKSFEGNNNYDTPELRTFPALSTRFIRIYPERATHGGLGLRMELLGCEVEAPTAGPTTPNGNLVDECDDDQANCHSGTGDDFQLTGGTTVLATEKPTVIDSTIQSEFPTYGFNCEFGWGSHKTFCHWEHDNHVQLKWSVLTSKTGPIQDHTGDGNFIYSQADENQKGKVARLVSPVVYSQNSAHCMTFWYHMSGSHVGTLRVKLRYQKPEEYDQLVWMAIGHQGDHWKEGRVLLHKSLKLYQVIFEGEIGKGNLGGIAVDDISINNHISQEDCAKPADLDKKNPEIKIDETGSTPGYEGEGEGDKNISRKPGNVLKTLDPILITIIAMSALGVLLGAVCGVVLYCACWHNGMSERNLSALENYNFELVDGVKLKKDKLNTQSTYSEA
Lipid droplet = inhibitors of hepatocyte lipid droplet formation, primary screen, imaging, high-throughput imaging, BODIPY stain. AML12 mouse hepatocytes, oleate lipid droplets. 240,000 tested, 0.4% active. inhibition, % at 6.5 µM;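 active = lipid droplet intensity inhibited by at least 50%, with more than 500 cells counted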
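System: AML12 hepatocytes (mouse). Probe or stimulus: oleic acid at 100 µM to induce lipid droplet formation. Times: overnight treatment with compound plus oleate. Detection: Image-based BODIPY and DAPI two-channel analysis. Evaluation: percent inhibition of filter-corrected integrated lipid droplet intensity per well.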
m5-HT2A agonist = mouse Htr2a agonists via beta-arrestin recruitment, primary screen, cell-based, luminescence. CHO-K1 mHTR2A beta-arrestin complementation; percent of 30 µM serotonin response. 360,000 tested, 0.66% active. 5-hydroxytryptamine receptor 2A (Mus musculus), P35363. activation, % at 7.6 µM;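 active = activation above a run cutoff, the mean activation of all tested compounds plus 3 SD, cut at about 14% in these data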;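 note: 0% = plate median of compound wells and 100% = 30 µM serotonin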
HGIII-sPLA2 inh = human group III sPLA2 inhibitors, primary screen, biochemical, QFRET, BODIPY PC-A2 liposome substrate. inhibition, % at 12.2 µM. 370,000 tested, 0.56% active. AID 743126, 2013. QFRET BODIPY PC-A2 liposome hydrolysis, fluorescence;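 active = inhibition above mean plus 3 SD of compounds lying within the high and low control bounds, cut at about 19% in these data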;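 note: 0% = median of test compound wells and 100% = no enzyme DMSO wells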
M18AAP inhibitor = PfM18AAP inhibitors, malaria aminopeptidase, primary screen, biochemical, QFRET, recombinant enzyme; 290,000 tested, 1.2% active; AID 1822, 2009; H-Glu-NHMec fluorogenic cleavage; inhibition, % at 7.35 µM;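 active = inhibition above the campaign mean inhibition over all tested compounds plus 3 SD, cut at about 28% in these data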;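 note: 0% = plate median of test compound wells and 100% = 2 mM ZnCl2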
OPRM1 ag = OPRM1 agonists via beta-arrestin recruitment, confirmation, counter-screen for mouse HTR2A agonist project, cell-based, luminescence, single concentration; AID 624380, 2012; shares compounds with m5-HT2A agonist; U2OS OPRM1 beta-arrestin PathHunter; DMSO 0%, DAMGO 9.3 µM 100%; 2,300 tested, 5.3% active; activation, % at 9.3 µM;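 active = mean activation above the mean of DMSO-only wells plus 3 SD, cut at about 0.5% in these data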
m5-HT2A ag conf = mouse HTR2A agonists, beta-arrestin recruitment, confirmation, cell-based, luminescence, CHO-K1 PathHunter, triplicate; shares compounds with m5-HT2A agonist; DMSO 0%, 30 µM serotonin 100%; activation, % at 7.6 µM; 2,300 tested, 19% active; AID 624381, 2012;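 active = mean activation across triplicates above the hit threshold derived in the original primary screen, cut at about 15% in these data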
Numbers without * were called inactive; . = no result given.

SMILES | Arrestin-AP2 inh | NRP1-CendR mod | Lipid droplet | m5-HT2A agonist | HGIII-sPLA2 inh | M18AAP inhibitor | OPRM1 ag | m5-HT2A ag conf
Cc1nnsc1C(=O)NC1CCCc2c1cnn2-c1ccc(C(C)(C)C)cc1 (configuration not stated) | -9.4 | -5.9 | -13.2 | 14.5* | -7.3 | 4.4 | -0.2 | 1.7
CCCc1c(-c2ccc(F)cc2)ncn1CCc1ccccc1OC | . | 1.3 | . | 16.5* | -2.2 | . | 0.8* | -9.3
CN1c2ccccc2-c2ccccc2S1(=O)=O | -4.9 | 9.7 | . | -4.8 | 2.2 | . | . | .
CC(C)C[C@H]1CNC(=S)N1C[C@H]1CCCN1C[C@H](Cc1ccccc1)N1C[C@H](CC(C)C)N(CCc2ccccc2)C1=S | . | -1.6 | . | -5.7 | 2.9 | . | . | .
CC(C)(C)C(=O)c1c(N)[nH]c(C(=O)c2ccccc2)c1-c1c(F)cccc1F | . | -2.3 | . | 4.7 | 0.9 | . | . | .
COc1ccc(NS(=O)(=O)c2ccc(C)c(C(=O)NCC(c3ccco3)N(C)C)c2)cc1 (configuration not stated) | 23.0 | -5.6 | . | 15.6* | 0.0 | . | -0.1 | -3.0
COc1ccc(/C(N)=N/OC(=O)c2cccc([N+](=O)[O-])c2C)cc1OC | 4.5 | -0.9 | -5.1 | -0.5 | . | -2.5 | . | .
CCCn1c(=O)c2[nH]c(-c3ccc(OCC(=O)Nc4ccc(C#N)cc4)cc3)nc2n(CCC)c1=O | 7.9 | -27.3 | . | 15.6* | -4.2 | . | -0.5 | -4.0
COc1cccc(/C=N/NC(=O)c2ccncc2)c1OC(=O)c1ccc(Br)cc1 | -15.7 | 20.0 | 3.5 | -2.5 | . | -6.9 | . | .
Cc1csc(N/N=C/c2ccc([N+](=O)[O-])cc2)n1 | 2.7 | -9.2 | -2.1 | 2.5 | 8.0 | -3.9 | . | .
O=C(NCc1ccc(F)cc1)C1CCCN(S(=O)(=O)c2cccc3nonc23)C1 (configuration not stated) | 38.0 | -4.4 | -8.4 | 17.4* | 2.0 | -4.3 | -0.6 | -4.5
O=C1C2CCCN2C(=O)N1CCCCN1CCN(c2ccccc2)CC1 (configuration not stated) | -0.5 | -7.6 | 7.3 | 15.1* | 17.8 | -1.0 | -0.7 | 47.0*
COc1ccc(S(=O)(=O)N2c3ccccc3NC(=O)CC2C)cc1 (configuration not stated) | 49.6 | -0.1 | -0.7 | 19.0* | 4.2 | -2.1 | -0.7 | -3.5
O=C(NC(=S)Nn1cnc2c(cnn2-c2ccccc2)c1=O)c1ccc(Cl)cc1 | 8.7 | -12.4 | -7.2 | 41.7* | 9.9 | -2.0 | -0.3 | 0.1
O=C(O)CSc1c(-c2cccs2)[nH]c2ccccc12 | . | 1.7 | 19.5 | 16.4* | -0.5 | 6.9 | 0.1 | 7.6
CC(C)(C)N(Cc1ccc2c(c1)OCO2)C(=O)/C=C\S(=O)c1ccccc1 (configuration not stated) | 35.5 | 6.2 | . | 19.3* | -3.0 | . | -0.6 | 2.1
OCC[C@@H]1C[C@H](O)[C@@H](O)[C@@]2(OCCCc3cc(C(F)(F)F)ccc32)O1 | . | 13.9 | . | 14.7* | -4.2 | . | -0.3 | 6.9
Cc1ccc(C(=O)OC(C)C(=O)N(C)C2CCCCC2)cc1S(=O)(=O)N1CCCCC1 (configuration not stated) | -8.5 | -2.2 | . | 0.8 | 7.4 | . | . | .
C=CCN(CC=C)CCOc1cccc2ccccc12 | 36.0 | -4.3 | -2.0 | 14.4* | -8.2 | 7.1 | 0.3 | 22.9*
CC(C)c1cc(NCC2CCCO2)n2c(nc3ccccc32)c1C#N (configuration not stated) | -5.5 | -24.6 | -4.3 | 17.2* | 5.0 | 3.0 | 0.8* | 24.5*
C/C(=N/O)c1ccccn1 | 3.3 | 0.9 | 9.5 | 4.1 | 5.8 | 3.4 | . | .
Cc1ccc(S(=O)(=O)N2CCN(C(=O)c3ccccn3)CC2)cc1 | -20.7 | 11.4 | -21.8 | 0.6 | -3.6 | 2.6 | . | .
O=C(O)C1CSC(c2ccc3c(c2)OCO3)N1 (configuration not stated) | -5.0 | -16.0 | -3.5 | 15.8* | -8.3 | 25.0 | -0.8 | -4.7
CC(C)c1[nH]nc2c1C1(CCN(Cc3ccccc3)CC1)C(C#N)=C(N)O2 | -11.3 | -14.2 | -15.6 | 30.7* | -5.7 | 5.0 | -0.5 | -4.8
Cc1cccc(NS(=O)(=O)c2cn(C)c(=O)n(C)c2=O)c1C | -3.3 | -13.3 | -9.7 | -2.5 | 0.1 | -8.8 | . | .
SMILES | Arrestin-AP2 inh | NRP1-CendR mod | Lipid droplet | m5-HT2A agonist | HGIII-sPLA2 inh | M18AAP inhibitor | OPRM1 ag | m5-HT2A ag conf
O=C(CSc1nnc(Cc2cc(=O)[nH]c(=O)[nH]2)n1-c1ccccc1)N1CCCc2ccccc21 | 9.0 | 5.0 | . | 16.1* | -29.5 | 5.5 | -0.7 | -2.3
CN(C)[C@H]1CCN(c2ccc3c(c2)O[C@@H]2CCN(C2)S3(=O)=O)C1 | . | . | . | . | 2.1 | . | . | .
O=C(c1ccc(-n2cncn2)c([N+](=O)[O-])c1)N1CCN(S(=O)(=O)c2c(F)cccc2F)CC1 | -7.8 | 4.4 | . | 15.9* | -4.4 | . | -0.3 | -2.7
COc1ccc(CN(C)C(=O)C2CCN(S(=O)(=O)c3cccs3)CC2)cc1F | -1.1 | -6.4 | . | -6.3 | 6.7 | . | . | .
CCOC(=O)[C@H]1[C@H]2COc3ccccc3[C@@H]2N2C(=O)c3cc(F)ccc3NC(=O)[C@@]12C | 3.7 | 0.1 | . | 0.2 | 4.9 | . | . | .
COc1cccc(N2CCN(C(=O)c3ccc(=O)oc3)CC2C)c1 (configuration not stated) | 10.2 | -10.7 | . | 21.5* | 2.8 | 8.4 | -0.5 | 4.0
CCOC(=O)NN1C(=O)c2ccccc2NC1c1ccccc1F (configuration not stated) | 14.3 | -5.3 | 0.3 | 0.7 | -0.8 | 4.2 | . | .
C=CCc1ccccc1OCCn1ccnc1 | -5.6 | 10.1 | 0.2 | 15.2* | -7.3 | 14.9 | -0.6 | -5.3
COCCCNC(=O)c1ccc(Cn2c(=O)c3ccccc3n(CC(=O)NCCc3ccc(OC)c(OC)c3)c2=O)cc1 | 30.0 | 4.5 | 14.1 | -2.1 | 9.4 | -0.1 | . | .
COc1ccc(-c2c(-c3cc(OC)cc(OC)c3)n(C)c3ccc(-c4ccc5[nH]ccc5c4)cc23)cc1 | 4.6 | 10.4 | . | 21.7* | 10.8 | . | -0.5 | -3.5
COc1nc(OC)nc(N2CCC(C(=O)NCc3cccc(OC)c3OC)CC2)n1 | . | . | . | . | 2.2 | . | . | .

Assay outcomes deposited in PubChem by several laboratories.
